Source: the M2OR odorant receptor database
Where a chain is given by its changes, count along the chain named.

Key:
Details in all cases: stereoisomer not certain
[1] = system: T1, O5AP2 A105T
T1 sequence (whole entry): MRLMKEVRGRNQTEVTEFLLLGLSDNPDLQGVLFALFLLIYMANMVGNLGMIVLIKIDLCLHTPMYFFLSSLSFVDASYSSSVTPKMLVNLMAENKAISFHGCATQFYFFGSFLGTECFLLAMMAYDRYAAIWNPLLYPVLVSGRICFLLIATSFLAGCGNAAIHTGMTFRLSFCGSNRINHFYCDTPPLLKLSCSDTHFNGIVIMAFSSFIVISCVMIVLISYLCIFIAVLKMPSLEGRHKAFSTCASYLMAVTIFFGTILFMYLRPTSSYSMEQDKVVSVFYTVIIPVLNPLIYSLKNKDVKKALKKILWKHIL
Summary of the method: (§1)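 Values were gathered from published papers (main text and supplementary material), with extra details requested from the original authors when needed, and checked for typos and inconsistencies. Each receptor–molecule pair is called responsive (active) if the original authors judged the measured signal statistically different from baseline, and non-responsive (inactive) otherwise. Assay methods varied by source, often transient mammalian cell-line luciferase assays. Recorded details include cell line, G-protein, co-transfected protein and tags.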

[2] = system: T2, O5AU1
T2 sequence (whole entry): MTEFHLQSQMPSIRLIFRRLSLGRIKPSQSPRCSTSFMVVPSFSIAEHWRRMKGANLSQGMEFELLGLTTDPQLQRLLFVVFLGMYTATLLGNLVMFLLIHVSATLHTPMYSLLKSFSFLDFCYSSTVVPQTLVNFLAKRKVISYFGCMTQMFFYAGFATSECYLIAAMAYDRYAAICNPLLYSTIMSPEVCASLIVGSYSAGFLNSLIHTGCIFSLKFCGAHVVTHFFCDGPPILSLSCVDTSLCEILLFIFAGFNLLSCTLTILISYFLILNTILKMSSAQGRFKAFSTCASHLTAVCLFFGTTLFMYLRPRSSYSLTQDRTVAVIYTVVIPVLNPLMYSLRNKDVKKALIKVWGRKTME
Summary of the method: as §1

[3] = system: T3, O5H14
T3 sequence (whole entry): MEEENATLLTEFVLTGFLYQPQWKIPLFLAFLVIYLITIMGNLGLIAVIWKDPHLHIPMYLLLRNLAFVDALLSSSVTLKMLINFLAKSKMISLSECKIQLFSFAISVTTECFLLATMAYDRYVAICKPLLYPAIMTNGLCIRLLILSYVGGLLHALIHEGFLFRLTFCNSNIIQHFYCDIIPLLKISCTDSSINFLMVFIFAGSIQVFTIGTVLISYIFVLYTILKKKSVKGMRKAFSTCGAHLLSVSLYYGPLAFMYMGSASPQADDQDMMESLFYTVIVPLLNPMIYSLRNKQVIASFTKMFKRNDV
Summary of the method: as §1

[4] = system: T4, O5H15 V108I S148T T167S
T4 sequence (whole entry): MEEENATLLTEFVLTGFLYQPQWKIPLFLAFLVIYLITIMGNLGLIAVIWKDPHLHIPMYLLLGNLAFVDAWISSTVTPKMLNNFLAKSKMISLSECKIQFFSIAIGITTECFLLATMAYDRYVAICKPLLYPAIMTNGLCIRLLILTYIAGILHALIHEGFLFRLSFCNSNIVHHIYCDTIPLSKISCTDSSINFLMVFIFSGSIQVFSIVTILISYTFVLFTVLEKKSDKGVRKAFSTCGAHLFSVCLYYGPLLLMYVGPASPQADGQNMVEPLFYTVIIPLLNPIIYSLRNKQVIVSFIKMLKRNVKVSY
Summary of the method: as §1

[5] = system: T5, O6C65 T222A
T5 sequence (whole entry): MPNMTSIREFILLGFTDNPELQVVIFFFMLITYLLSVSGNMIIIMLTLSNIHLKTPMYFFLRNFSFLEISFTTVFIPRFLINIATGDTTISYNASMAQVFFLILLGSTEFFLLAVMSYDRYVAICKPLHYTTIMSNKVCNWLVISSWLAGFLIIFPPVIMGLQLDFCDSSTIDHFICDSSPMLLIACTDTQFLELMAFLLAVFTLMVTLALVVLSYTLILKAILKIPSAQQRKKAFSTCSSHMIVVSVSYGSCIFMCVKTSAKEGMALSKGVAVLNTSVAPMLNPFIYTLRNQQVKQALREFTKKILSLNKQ
Summary of the method: as §1

[6] = system: T6, O6C70 L181P
T6 sequence (whole entry): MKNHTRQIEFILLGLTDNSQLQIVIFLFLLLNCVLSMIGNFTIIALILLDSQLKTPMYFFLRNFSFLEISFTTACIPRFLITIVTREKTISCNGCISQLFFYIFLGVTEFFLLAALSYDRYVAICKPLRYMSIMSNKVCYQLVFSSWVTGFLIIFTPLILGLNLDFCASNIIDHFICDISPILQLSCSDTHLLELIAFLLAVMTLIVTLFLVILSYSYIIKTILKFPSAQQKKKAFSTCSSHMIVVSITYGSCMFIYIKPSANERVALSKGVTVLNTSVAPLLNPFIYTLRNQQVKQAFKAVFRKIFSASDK
Summary of the method: as §1

[7] = system: T7, O7E24 S193F P242S
T7 sequence (whole entry): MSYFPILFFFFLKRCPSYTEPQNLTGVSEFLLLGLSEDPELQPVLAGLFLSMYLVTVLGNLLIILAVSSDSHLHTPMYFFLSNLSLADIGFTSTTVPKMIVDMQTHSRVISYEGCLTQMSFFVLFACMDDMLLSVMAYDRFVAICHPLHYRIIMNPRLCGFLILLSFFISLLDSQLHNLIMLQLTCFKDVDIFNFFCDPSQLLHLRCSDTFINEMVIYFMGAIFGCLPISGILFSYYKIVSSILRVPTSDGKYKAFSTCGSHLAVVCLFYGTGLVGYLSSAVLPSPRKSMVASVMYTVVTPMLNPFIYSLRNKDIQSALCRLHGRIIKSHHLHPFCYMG
Summary of the method: as §1

[8] = system: T8, O7E24
T8 sequence (whole entry): T7 sequence (whole entry) with F193S
Summary of the method: as §1

[9] = target: T9, OR10A2 (Homo sapiens) (UniProt Q9H208)
T9 sequence (whole entry): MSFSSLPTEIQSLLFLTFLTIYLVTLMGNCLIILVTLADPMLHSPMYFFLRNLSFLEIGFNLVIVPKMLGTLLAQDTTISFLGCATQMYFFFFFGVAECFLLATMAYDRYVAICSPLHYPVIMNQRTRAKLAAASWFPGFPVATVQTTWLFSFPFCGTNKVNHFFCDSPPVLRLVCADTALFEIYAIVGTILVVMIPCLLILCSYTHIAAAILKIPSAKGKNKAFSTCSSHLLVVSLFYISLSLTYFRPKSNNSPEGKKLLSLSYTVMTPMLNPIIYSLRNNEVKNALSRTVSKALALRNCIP
Summary of the method: as §1

[10] = target: T10, OR10A3 (Homo sapiens) (UniProt P58181)
T10 sequence (whole entry): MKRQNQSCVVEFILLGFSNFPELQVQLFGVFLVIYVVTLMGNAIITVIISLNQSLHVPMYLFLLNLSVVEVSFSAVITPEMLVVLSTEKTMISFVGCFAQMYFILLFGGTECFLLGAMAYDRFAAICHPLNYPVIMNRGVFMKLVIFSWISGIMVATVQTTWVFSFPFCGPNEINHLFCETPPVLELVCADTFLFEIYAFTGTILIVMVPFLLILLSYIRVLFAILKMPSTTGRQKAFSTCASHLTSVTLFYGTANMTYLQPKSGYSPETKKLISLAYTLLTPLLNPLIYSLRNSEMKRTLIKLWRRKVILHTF
Summary of the method: as §1

[11] = target: T11, OR10A4 (Homo sapiens) (UniProt Q9H209)
T11 sequence (whole entry): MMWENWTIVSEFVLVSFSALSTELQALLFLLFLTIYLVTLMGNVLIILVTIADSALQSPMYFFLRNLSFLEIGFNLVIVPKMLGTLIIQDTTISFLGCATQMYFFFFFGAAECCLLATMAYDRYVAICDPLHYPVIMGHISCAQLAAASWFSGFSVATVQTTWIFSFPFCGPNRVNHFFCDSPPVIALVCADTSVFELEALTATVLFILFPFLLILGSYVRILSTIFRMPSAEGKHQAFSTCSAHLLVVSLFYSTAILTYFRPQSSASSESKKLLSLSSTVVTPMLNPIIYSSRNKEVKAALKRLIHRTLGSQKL
Summary of the method: as §1

[12] = target: T12, OR10A5 (Homo sapiens) (UniProt Q9H207)
T12 sequence (whole entry): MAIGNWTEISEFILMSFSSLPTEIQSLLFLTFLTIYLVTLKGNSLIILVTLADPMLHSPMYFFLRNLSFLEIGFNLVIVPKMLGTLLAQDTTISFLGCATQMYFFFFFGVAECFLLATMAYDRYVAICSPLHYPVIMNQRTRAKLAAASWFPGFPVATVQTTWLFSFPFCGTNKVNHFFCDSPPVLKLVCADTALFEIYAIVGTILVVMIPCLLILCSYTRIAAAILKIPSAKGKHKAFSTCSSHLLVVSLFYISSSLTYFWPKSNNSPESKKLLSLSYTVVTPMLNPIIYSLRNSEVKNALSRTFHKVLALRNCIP
Summary of the method: as §1

[13] = target: T13, OR10A6 (Homo sapiens) (UniProt Q8NH74)
T13 sequence (whole entry): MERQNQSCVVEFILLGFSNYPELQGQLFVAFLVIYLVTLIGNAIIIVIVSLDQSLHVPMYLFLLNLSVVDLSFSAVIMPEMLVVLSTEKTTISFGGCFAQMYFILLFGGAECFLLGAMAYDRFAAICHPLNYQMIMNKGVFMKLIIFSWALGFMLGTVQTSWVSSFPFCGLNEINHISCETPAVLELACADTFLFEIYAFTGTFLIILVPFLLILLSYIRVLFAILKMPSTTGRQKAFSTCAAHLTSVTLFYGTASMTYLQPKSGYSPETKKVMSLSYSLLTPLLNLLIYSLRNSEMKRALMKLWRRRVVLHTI
Summary of the method: as §1

[14] = target: T14, OR10A7 (Homo sapiens) (UniProt Q8NGE5)
T14 sequence (whole entry): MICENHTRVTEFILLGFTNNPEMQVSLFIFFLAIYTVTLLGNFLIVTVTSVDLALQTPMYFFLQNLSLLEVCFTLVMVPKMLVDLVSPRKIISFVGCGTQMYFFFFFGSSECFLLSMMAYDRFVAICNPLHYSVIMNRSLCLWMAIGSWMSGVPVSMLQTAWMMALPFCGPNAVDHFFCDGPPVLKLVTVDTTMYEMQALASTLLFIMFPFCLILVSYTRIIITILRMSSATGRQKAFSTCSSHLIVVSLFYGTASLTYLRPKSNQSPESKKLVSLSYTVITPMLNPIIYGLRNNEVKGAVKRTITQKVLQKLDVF
Summary of the method: as §1

[15] = target: T15, OR10AD1 (Homo sapiens) (UniProt Q8NGE0)
T15 sequence (whole entry): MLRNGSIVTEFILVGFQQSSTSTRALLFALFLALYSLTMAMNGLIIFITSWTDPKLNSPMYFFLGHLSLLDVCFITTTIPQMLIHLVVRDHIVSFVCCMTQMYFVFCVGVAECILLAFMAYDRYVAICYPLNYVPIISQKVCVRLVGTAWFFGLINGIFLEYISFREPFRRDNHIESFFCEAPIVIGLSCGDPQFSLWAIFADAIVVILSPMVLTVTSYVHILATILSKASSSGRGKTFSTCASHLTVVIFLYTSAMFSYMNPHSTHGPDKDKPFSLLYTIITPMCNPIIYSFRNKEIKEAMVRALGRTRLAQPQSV
Summary of the method: as §1

[16] = target: T16, OR10AG1 (Homo sapiens) (UniProt Q8NH19)
T16 sequence (whole entry): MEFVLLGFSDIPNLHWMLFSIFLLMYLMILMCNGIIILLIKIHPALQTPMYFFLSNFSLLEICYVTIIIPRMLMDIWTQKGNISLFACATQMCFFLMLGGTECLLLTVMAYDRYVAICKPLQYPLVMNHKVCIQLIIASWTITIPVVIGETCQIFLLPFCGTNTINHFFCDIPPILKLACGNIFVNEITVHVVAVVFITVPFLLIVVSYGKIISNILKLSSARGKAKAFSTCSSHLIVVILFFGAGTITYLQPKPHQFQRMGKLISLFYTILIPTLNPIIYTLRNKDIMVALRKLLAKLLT
Summary of the method: as §1

[17] = target: T17, OR10C1 (Homo sapiens) (UniProt Q96KK4)
T17 sequence (whole entry): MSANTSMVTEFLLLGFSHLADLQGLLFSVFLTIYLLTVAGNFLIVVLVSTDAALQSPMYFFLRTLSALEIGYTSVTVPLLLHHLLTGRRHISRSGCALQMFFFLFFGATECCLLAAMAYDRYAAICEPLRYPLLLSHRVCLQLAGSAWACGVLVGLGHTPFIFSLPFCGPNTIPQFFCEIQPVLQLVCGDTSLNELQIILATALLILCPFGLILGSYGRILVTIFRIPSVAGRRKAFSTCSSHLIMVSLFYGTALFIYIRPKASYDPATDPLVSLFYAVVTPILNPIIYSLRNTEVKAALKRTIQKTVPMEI
Summary of the method: as §1

[18] = target: T18, OR10D3 (Homo sapiens) (UniProt Q8NH80)
T18 sequence (whole entry): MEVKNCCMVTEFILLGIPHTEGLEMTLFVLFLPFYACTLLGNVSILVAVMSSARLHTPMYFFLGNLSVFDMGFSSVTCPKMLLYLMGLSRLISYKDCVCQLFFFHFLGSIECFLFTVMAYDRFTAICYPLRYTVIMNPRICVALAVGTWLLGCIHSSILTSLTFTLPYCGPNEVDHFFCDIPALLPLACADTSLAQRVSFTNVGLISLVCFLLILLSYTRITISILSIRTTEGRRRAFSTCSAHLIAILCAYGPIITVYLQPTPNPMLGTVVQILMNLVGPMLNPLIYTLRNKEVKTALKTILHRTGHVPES
Summary of the method: as §1

[19] = system: T19, O5AN1
T19 sequence (whole entry): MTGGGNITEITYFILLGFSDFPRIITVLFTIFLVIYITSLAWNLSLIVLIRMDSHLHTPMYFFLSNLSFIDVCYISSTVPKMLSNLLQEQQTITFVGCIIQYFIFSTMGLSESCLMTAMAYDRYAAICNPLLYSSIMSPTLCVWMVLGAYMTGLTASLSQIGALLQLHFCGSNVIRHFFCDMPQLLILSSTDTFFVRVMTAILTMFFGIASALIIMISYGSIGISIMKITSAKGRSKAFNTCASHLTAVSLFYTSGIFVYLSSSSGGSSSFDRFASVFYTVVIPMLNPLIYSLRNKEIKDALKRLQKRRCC
Summary of the method: as §1

[20] = target: OR10AC1 (Homo sapiens) (UniProt Q8NH08)
OR10AC1 (Homo sapiens), sequence (Q8NH08 whole entry): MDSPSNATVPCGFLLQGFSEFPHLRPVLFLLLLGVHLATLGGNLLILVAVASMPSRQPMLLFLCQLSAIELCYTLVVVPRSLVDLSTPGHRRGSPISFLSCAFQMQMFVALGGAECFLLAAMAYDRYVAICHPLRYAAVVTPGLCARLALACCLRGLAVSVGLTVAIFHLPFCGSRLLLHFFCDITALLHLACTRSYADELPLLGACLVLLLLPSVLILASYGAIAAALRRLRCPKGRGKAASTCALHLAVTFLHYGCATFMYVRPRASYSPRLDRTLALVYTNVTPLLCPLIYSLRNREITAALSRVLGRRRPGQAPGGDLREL
Summary of the method: as §1

Measured: odorant receptor agonist call

CCC1OC(C)=C(O)C1=O (stereo not given)
inactive: [1] | [2] | [3] | [4] | [5] | [6] | [7] | [8] | [9] | [10] | [11] | [12] | [13] | [14] | [15] | [16] | [17] | [18]

O=C1C=CCCCCCCCCCCCCO1
inactive: [19]

O=C1CCCCCCCCCC1
inactive: [19]

CC(=O)c1c(C)c([N+](=O)[O-])c(C(C)(C)C)c([N+](=O)[O-])c1C
inactive: [9] | [11] | [12] | [13] | [14] | [20] | [15] | [16] | [17]
active: [19]
